Key:
Acetylcholinesterase [1] = biological target: T1, Acetylcholinesterase (Electrophorus electricus, UniProt O42275); test: Inhibition of electric eel AChE by Ellman's method
Cholinesterase = Cholinesterase (Equus caballus, UniProt P81908); test: Inhibition of equine serum BuChE by Ellman's method
In short: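 Modified Ellman assay with equine serum BuChE (enzyme stock 2.0 units/mL), run the same way as the AChE assay. Phosphate buffer pH 8.0 with DTNB (0.01 M stock). Inhibitor incubated 15 min with enzyme, buffer and DTNB before substrate was added. Absorbance rise at 412 nm read over 1 min at 37 °C. IC50 given as mean ± SEM of three experiments.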

[2] = Selectivity ratio of IC50 for equine serum BuChE to IC50 for electric eel AChE
In short: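 Modified Ellman assays with electric eel AChE and equine serum BuChE (enzyme stocks 2.0 units/mL). AChE substrate was acetylthiocholine chloride (0.01 M stock), in phosphate buffer pH 8.0 with DTNB (0.01 M stock), after 15 min inhibitor preincubation. A412 read over 1 min at 37 °C. IC50s are means ± SEM of three experiments; ratio = IC50(BuChE)/IC50(AChE).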

Acetylcholinesterase [3] = biological target: T1, Acetylcholinesterase; test: Inhibition of electric eel AChE by LB plot

T1 sequence (O42275 whole entry): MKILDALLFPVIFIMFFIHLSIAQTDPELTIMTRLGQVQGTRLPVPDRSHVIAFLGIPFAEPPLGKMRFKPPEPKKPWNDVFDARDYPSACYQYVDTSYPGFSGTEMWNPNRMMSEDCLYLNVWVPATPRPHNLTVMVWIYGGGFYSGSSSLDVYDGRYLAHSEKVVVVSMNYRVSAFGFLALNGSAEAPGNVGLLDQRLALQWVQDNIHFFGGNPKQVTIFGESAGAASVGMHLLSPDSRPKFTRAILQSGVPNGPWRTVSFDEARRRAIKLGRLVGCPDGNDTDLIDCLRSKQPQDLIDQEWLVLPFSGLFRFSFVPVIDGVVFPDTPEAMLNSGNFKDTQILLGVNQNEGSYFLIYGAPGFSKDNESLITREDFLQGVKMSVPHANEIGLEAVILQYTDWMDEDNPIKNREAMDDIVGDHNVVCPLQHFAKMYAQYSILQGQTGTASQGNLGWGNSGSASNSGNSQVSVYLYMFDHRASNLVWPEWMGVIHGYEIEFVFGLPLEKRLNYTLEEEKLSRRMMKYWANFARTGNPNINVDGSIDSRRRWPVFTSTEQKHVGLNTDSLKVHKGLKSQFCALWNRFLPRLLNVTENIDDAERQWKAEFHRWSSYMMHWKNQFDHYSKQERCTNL
Chain of Cholinesterase (P81908 whole entry): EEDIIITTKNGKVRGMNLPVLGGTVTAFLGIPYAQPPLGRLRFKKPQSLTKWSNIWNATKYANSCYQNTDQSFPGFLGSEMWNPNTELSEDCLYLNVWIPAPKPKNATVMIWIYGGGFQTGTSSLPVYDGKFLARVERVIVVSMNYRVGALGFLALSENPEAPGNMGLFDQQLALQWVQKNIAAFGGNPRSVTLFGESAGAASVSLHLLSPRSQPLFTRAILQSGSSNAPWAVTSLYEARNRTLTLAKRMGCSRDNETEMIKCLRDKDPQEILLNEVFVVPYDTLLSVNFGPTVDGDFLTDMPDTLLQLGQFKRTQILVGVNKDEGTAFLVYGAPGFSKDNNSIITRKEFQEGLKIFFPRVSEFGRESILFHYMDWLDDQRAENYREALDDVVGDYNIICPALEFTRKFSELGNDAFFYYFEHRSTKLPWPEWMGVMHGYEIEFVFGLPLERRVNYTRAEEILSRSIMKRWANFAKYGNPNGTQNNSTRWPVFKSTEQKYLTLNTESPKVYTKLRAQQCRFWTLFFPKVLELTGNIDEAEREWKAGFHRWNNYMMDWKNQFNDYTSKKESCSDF

| SMILES | IC50 (Acetylcholinesterase [1]) [µM] | IC50 (Cholinesterase) [µM] | Ratio IC50 [2] | Ki (Acetylcholinesterase [3]) [µM] |
| --- | --- | --- | --- | --- |
| O=C(NCCO)c1cnc2c3c(cccc13)-c1ccccc1C2=O | 18 | 68.7 | 4 | – |
| C[N+](C)(C)CCC(=O)Nc1ccc2c(c1)C(=O)c1cccc3ccnc-2c13 | – | 2.82 | 590 | – |
| C[N+]1(CCNC(=O)c2cnc3c4c(cccc24)-c2ccccc2C3=O)CCCCC1 | 0.35 | 6.76 | 16 | – |
| Nc1ccc2c(c1)C(=O)c1cccc3ccnc-2c13 | – | > 100 | – | 3.86 |
| C[N+]1(CCC(=O)Nc2ccc3c(c2)C(=O)c2cccc4ccnc-3c24)CCCCC1 | 0.00048 | 0.6 | 1250 | 0.00031 |
| C[N+](C)(C)CCNC(=O)c1cnc2c3c(cccc13)-c1ccccc1C2=O | 3.32 | 5.03 | 1 | – |
| C[N+]1(CCNC(=O)c2cnc3c4c(cccc24)-c2ccccc2C3=O)CCOCC1 | 1.24 | 11.7 | 9 | – |
| O=C1c2ccccc2-c2cccc3ccnc1c23 | 10.6 | 4.01 | 0.4 | 14.6 |
| C[N+]1(CCCNC(=O)c2cnc3c4c(cccc24)-c2ccccc2C3=O)CCOCC1 | 1.05 | 4.75 | 4 | – |
| CC[N+](C)(CC)CCNC(=O)c1cnc2c3c(cccc13)-c1ccccc1C2=O | 1.71 | 8.14 | 5 | – |
| CC[N+](C)(CC)CCC(=O)Nc1ccc2c(c1)C(=O)c1cccc3ccnc-2c13 | 0.00262 | 5.19 | 1980 | – |
| CC[N+](C)(CC)CCCNC(=O)c1cnc2c3c(cccc13)-c1ccccc1C2=O | 0.65 | 9.72 | 15 | – |
| C[N+](C)(C)CCCNC(=O)c1cnc2c3c(cccc13)-c1ccccc1C2=O | 3.16 | 2.71 | 1 | – |
| O=C(NCCCO)c1cnc2c3c(cccc13)-c1ccccc1C2=O | 12.2 | 53.3 | 4 | – |
| C[N+]1(CCCNC(=O)c2cnc3c4c(cccc24)-c2ccccc2C3=O)CCCCC1 | 0.11 | 6.24 | 57 | 0.11 |

Reference: ChEMBL document CHEMBL1158399, “Synthesis, biological evaluation and molecular modeling of oxoisoaporphine and oxoaporphine derivatives as new dual inhibitors of acetylcholinesterase/butyrylcholinesterase” (Eur J Med Chem, 2009)
